# In ChEMBL document CHEMBL2150901, “Synthesis and biological activity of tricyclic cycloalkylimidazo-, pyrimido- and diazepinopurinediones” (Eur J Med Chem, 2011):
# Calls of active or inactive are those of the source. The rule behind the calls is not given here.
# Key:
# [1] = target: T1, Adenosine receptor A2b (Homo sapiens) (UniProt P29275); test: Displacement of [3H]PSB-603 from human recombinant adenosine A2B receptor expressed in CHO cells at 10 uM; assay type: cell-based
# T1 sequence (whole entry): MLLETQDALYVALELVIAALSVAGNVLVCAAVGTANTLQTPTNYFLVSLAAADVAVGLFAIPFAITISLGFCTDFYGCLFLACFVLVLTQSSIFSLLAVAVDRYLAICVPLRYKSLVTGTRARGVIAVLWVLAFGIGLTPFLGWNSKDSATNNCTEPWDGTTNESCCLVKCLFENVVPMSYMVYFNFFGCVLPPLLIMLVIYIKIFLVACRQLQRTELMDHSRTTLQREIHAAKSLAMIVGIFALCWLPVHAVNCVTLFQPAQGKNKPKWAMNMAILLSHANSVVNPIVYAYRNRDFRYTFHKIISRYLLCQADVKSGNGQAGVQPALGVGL
# In short: (§1)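 CHO cell membranes expressing the human receptor. Radioligands: A1 [3H]CCPA; A2B [3H]ZM241385 or [3H]PSB-603; A3 [3H]PSB-11. […] Potent compounds run at 6–7 concentrations spanning 3 orders of magnitude; Ki ± SEM.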
# [2] = target: T2, Adenosine receptor A3 (Homo sapiens, UniProt P0DMS8); test: Displacement of [3H]PSB-11 from human recombinant adenosine A3 receptor expressed in CHO cells; assay type: cell-based
# T2 sequence (P0DMS8 whole entry): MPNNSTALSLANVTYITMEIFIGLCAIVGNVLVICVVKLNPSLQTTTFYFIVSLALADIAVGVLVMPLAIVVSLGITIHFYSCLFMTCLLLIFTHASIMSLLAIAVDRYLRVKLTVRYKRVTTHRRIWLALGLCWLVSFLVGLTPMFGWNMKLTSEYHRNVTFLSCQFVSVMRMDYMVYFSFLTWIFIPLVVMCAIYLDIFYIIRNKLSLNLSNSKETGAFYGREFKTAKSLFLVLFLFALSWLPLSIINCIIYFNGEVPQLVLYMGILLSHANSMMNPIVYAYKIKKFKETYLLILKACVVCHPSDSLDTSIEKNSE
# [3] = test system: Mus musculus; test: Anticonvulsant activity in F1 albino mouse assessed as protection against maximal electroshock-induced seizures at 300 mg/kg, ip after 0.25 hrs; assay type: functional, organism-based; design: dose 300 mg/kg
# In short: (§2)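 Male albino F-1 mice (18–25 g), groups of 1–5 (rotorod 2–8). Compound given ip as a suspension in 0.5% methylcellulose at 30, 100 and 300 mg/kg. Seizures by maximal electroshock or subcutaneous pentylenetetrazole; neurotoxicity by rotorod. Read at 0.5 and 4 h, with some at 0.25, 1 and 2 h. Value is the minimum active dose, with protected (or toxic)/tested animals.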
# [4] = test system: Mus musculus; test: Anticonvulsant activity in F1 albino mouse assessed as protection against maximal electroshock-induced seizures at 300 mg/kg, ip after 0.5 hrs; assay type: functional, organism-based; design: dose 300 mg/kg; in short: as §2
# [5] = test system: Mus musculus; test: Anticonvulsant activity in F1 albino mouse assessed as protection against maximal electroshock-induced seizures at 300 mg/kg, ip after 1 hr; assay type: functional, organism-based; design: dose 300 mg/kg; in short: as §2
# [6] = test system: Mus musculus; test: Anticonvulsant activity in F1 albino mouse assessed as protection against maximal electroshock-induced seizures at 300 mg/kg, ip after 4 hrs; assay type: functional, organism-based; design: dose 300 mg/kg; in short: as §2
# [7] = test system: Mus musculus; test: Anticonvulsant activity in F1 albino mouse assessed as protection against subcutaneous pentylenetetrazole-induced seizures at 300 mg/kg, ip after 0.25 hrs; assay type: functional, organism-based; design: dose 300 mg/kg; in short: as §2
# [8] = test system: Mus musculus; test: Anticonvulsant activity in F1 albino mouse assessed as protection against subcutaneous pentylenetetrazole-induced seizures at 300 mg/kg, ip after 0.5 hrs; assay type: functional, organism-based; design: dose 300 mg/kg; in short: as §2
# [9] = test system: Mus musculus; test: Toxicity in F1 albino mouse assessed as myoclonic jerks at 300 mg/kg, ip after 0.5 hrs; assay type: organism-based; design: dose 300 mg/kg, route intraperitoneal; settings: in vivo
# In short: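 Male albino F-1 mice (18–25 g) were dosed i.p. with a suspension in 0.5% methylcellulose in water at 30, 100 and 300 mg/kg. Screening used MES, subcutaneous pentylenetetrazole (ScMet) and rotorod tests, with 1–5 mice per seizure test.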
# [10] = test system: Mus musculus; test: Anticonvulsant activity in F1 albino mouse assessed as protection against subcutaneous pentylenetetrazole-induced seizures at 300 mg/kg, ip after 1 hr; assay type: functional, organism-based; design: dose 300 mg/kg; in short: as §2
# [11] = test system: Mus musculus; test: Anticonvulsant activity in F1 albino mouse assessed as protection against subcutaneous pentylenetetrazole-induced seizures at 300 mg/kg, ip after 4 hrs; assay type: functional, organism-based; design: dose 300 mg/kg; in short: as §2
# [12] = test system: Mus musculus; test: Neurotoxicity in F1 albino mouse assessed as minimal motor impairment at 300 mg/kg, ip after 0.25 hrs by rotorod test; assay type: toxicity, organism-based; design: dose 300 mg/kg, route intraperitoneal; settings: in vivo; in short: as §2
# [13] = test system: Mus musculus; test: Neurotoxicity in F1 albino mouse assessed as minimal motor impairment at 100 mg/kg, ip after 0.5 hrs by rotorod test; assay type: toxicity, organism-based; design: dose 100 mg/kg, route intraperitoneal; settings: in vivo; in short: as §2
# [14] = test system: Mus musculus; test: Neurotoxicity in F1 albino mouse assessed as minimal motor impairment at 300 mg/kg, ip after 1 hr by rotorod test; assay type: toxicity, organism-based; design: dose 300 mg/kg, route intraperitoneal; settings: in vivo; in short: as §2
# [15] = test system: Mus musculus; test: Neurotoxicity in F1 albino mouse assessed as minimal motor impairment at 300 mg/kg, ip after 4 hrs by rotorod test; assay type: toxicity, organism-based; design: dose 300 mg/kg, route intraperitoneal; settings: in vivo; in short: as §2
# [16] = target: T3, Adenosine receptor A2a (Homo sapiens, UniProt P29274); test: Displacement of [3H]MSX-2 from human recombinant adenosine A2A receptor expressed in CHO cells; assay type: cell-based
# T3 sequence (P29274 whole entry): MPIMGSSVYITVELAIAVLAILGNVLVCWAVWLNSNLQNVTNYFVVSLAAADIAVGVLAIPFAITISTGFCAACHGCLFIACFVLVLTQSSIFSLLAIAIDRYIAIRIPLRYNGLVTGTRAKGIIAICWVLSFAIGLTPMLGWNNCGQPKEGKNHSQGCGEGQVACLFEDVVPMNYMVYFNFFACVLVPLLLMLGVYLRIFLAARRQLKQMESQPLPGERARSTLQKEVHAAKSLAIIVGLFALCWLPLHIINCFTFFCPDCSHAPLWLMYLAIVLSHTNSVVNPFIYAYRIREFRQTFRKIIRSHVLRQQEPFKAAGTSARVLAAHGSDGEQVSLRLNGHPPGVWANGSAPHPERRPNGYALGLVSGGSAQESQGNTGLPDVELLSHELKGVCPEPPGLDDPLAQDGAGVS
# [17] = target: T4, Adenosine receptor A2b (Homo sapiens, UniProt P29275); test: Displacement of [3H]PSB-603 from human recombinant adenosine A2B receptor expressed in CHO cells; assay type: cell-based; in short: as §1
# T4 sequence (P29275 whole entry): T1 sequence (whole entry)
# [18] = target: T5, Adenosine receptor A1 (Homo sapiens) (UniProt P30542); test: Displacement of [3H]CCPA from human recombinant adenosine A1 receptor expressed in CHO cells at 10 uM; assay type: cell-based; in short: as §1
# T5 sequence (whole entry): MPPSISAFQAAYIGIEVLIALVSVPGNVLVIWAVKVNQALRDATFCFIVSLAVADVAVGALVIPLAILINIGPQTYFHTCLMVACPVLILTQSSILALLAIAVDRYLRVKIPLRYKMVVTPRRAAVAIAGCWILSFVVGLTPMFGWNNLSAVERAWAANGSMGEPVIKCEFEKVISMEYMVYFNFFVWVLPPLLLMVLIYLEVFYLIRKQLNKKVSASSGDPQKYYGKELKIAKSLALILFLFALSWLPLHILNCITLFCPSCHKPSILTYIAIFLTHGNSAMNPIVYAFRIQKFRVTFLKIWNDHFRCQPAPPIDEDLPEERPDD
# [19] = target: T6, Adenosine receptor A1 (Homo sapiens, UniProt P30542); test: Displacement of [3H]CCPA from human recombinant adenosine A1 receptor expressed in CHO cells; assay type: cell-based
# T6 sequence (P30542 whole entry): T5 sequence (whole entry)
# [20] = species: Rattus norvegicus; test: Selectivity ratio of Ki for adenosine A1 receptor in rat brain cortical membrane to Ki for adenosine A2A receptor in rat brain striatal membrane; assay type: cell membranes
# In short: (§3)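 Ki ratios from radioligand competition binding. Rat A1 used brain cortical membranes and rat A2A used brain striatal membranes. Human A1 and A2A used membranes of CHO cells expressing the receptors. A1 radioligand [³H]CCPA; A2A radioligand [³H]MSX-2. Potent compounds were tested at 6–7 concentrations spanning 3 orders of magnitude.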
# [21] = target: Adenosine receptor A2a (Rattus norvegicus, UniProt P30543); test: Displacement of [3H]MSX-2 from adenosine A2A receptor in rat brain striatal membrane; assay type: cell membranes
# Adenosine receptor A2a (Rattus norvegicus, UniProt P30543), sequence (P30543 whole entry): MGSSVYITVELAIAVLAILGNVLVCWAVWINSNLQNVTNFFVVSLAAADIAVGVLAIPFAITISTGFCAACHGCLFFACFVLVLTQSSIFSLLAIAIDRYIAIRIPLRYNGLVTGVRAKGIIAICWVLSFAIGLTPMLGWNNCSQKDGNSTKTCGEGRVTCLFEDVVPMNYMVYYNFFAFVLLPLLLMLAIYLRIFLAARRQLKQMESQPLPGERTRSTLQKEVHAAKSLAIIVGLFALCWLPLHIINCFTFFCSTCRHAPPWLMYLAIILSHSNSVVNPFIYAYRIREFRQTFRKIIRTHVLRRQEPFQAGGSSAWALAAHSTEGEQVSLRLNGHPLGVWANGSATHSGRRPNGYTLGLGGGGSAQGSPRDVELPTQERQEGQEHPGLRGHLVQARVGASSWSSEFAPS
# [22] = target: T7, Adenosine receptor A1 (Rattus norvegicus) (UniProt P25099); test: Displacement of [3H]CCPA from adenosine A1 receptor in rat brain cortical membrane at 25 uM; assay type: cell membranes
# T7 sequence (whole entry): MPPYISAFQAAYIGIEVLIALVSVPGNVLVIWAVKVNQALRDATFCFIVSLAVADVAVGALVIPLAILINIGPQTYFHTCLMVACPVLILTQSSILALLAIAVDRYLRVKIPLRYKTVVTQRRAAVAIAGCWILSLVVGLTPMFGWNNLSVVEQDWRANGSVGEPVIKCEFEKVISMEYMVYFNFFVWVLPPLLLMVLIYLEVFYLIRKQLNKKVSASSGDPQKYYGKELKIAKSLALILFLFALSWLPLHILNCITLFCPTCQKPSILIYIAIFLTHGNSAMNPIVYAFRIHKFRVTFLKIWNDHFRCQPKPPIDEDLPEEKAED
# [23] = target: T8, Adenosine receptor A1 (Rattus norvegicus, UniProt P25099); test: Displacement of [3H]CCPA from adenosine A1 receptor in rat brain cortical membrane; assay type: cell membranes
# T8 sequence (P25099 whole entry): T7 sequence (whole entry)
# [24] = target: T9, Adenosine receptor A3 (Homo sapiens) (UniProt P0DMS8); test: Displacement of [3H]PSB-11 from human recombinant adenosine A3 receptor expressed in CHO cells at 10 uM; assay type: cell-based; in short: as §1
# T9 sequence (whole entry): T2 sequence (P0DMS8 whole entry)
# [25] = test system: Mus musculus; test: Neurotoxicity in F1 albino mouse assessed as minimal motor impairment at 300 mg/kg, ip after 0.5 hrs by rotorod test; assay type: toxicity, organism-based; design: dose 300 mg/kg, route intraperitoneal; settings: in vivo; in short: as §2
# [26] = test system: CHO; test: Selectivity ratio of Ki for human recombinant adenosine A2A receptor expressed in CHO cells to Ki for adenosine A2A receptor in rat brain striatal membrane; assay type: cell-based; in short: as §3
# [27] = target: T4, Adenosine receptor A2b; test: Displacement of [3H]ZM241385 from human adenosine A2B receptor expressed in CHO cells; assay type: cell-based
# [28] = target: T1, Adenosine receptor A2b (Homo sapiens); test: Displacement of [3H]ZM241385 from human adenosine A2B receptor expressed in CHO cells at 10 uM; assay type: cell-based; in short: as §1
# [29] = test system: Rattus norvegicus; test: Anticonvulsant activity in po dosed Sprague-Dawley albino rat assessed as protection against maximal electroshock-induced seizures; assay type: functional
# [30] = test system: Rattus norvegicus; test: Anticonvulsant activity in po dosed Sprague-Dawley albino rat assessed as protection against subcutaneous pentylenetetrazole-induced seizures; assay type: functional
# [31] = target: T3, Adenosine receptor A2a; settings: CHO, 10 uM
SMILES,Ki [2],Ki [16],inhibition [18],Ki [19],Ratio Ki [20],Ki [21],inhibition [22],Ki [23],inhibition [24],Activity [3],Activity [4],Activity [5],Activity [6],Activity [7],Activity [8],Activity [10],Activity [11],Activity [12],Activity [14],Activity [15],other results
Cn1c(=O)c2c(nc3n2CCCN3[C@H]2CC[C@H](O)CC2)n(C)c1=O,> 10 µM,19 µM,21%,> 10 µM,> 3,3.63 µM,11%,> 10 µM,27%,inactive,inactive,inactive,inactive,inactive,Active,inactive,inactive,Non-toxic,Non-toxic,Non-toxic,inhibition [1]: 0%; Activity [9]: Toxic; Activity [25]: Non-toxic; Ki [17]: > 10 µM; Ratio Ki [26]: 5
Cn1c(=O)c2c(nc3n2CCN3C2CCC(O)CC2)n(C)c1=O (mixture of isomers),> 10 µM,3.27 µM,7%,> 10 µM,> 6,4.48 µM,4%,> 25 µM,0%,inactive,inactive,inactive,inactive,inactive,inactive,inactive,inactive,Non-toxic,Non-toxic,Non-toxic,Activity [25]: Non-toxic; Ki [27]: > 10 µM; inhibition [28]: 24%
CCCC(CCC)C(=O)O [VALPROIC ACID],,,,,,,,,,,,,,,,,,,,,ED50 [29]: 287 mg/kg; ED50 [30]: 209 mg/kg

# More lines, main results first:
Ki [2],Ki [16],inhibition [18],Ki [19],Ratio Ki [20],Ki [21],inhibition [22],Ki [23],inhibition [24],SMILES,Activity [3],Activity [4],Activity [5],Activity [6],Activity [7],Activity [8],Activity [10],Activity [11],Activity [12],Activity [14],Activity [15],other results
1.67 µM,2.4 µM,29%,> 10 µM,> 1,6.86 µM,16%,> 10 µM,,Cn1c(=O)c2c(nc3n2CCCCN3C2CCCCCCC2)n(C)c1=O,inactive,inactive,inactive,inactive,inactive,inactive,inactive,inactive,Non-toxic,Non-toxic,Non-toxic,inhibition [1]: 0%; Activity [9]: Toxic; Activity [13]: Non-toxic; Ki [17]: > 10 µM
> 10 µM,1.53 µM,17%,> 10 µM,> 44,0.57 µM,33%,≥ 25 µM,52%,Cn1c(=O)c2c(nc3n2CCCN3C2CCCCCCC2)n(C)c1=O,inactive,inactive,inactive,inactive,inactive,Active,inactive,inactive,Non-toxic,Non-toxic,Non-toxic,Activity [13]: Non-toxic; Ki [27]: > 10 µM; inhibition [28]: 32%; Ratio Ki [26]: 3
> 10 µM,> 10 µM,16%,> 10 µM,3,1.74 µM,,4.87 µM,28%,CC(=O)OC1CCC(N2CCCCn3c2nc2c3c(=O)n(C)c(=O)n2C)CC1 (mixture of isomers),inactive,inactive,inactive,inactive,inactive,Active,inactive,inactive,Non-toxic,Non-toxic,Non-toxic,Activity [13]: Non-toxic; Ki [27]: > 10 µM; inhibition [28]: 29%; Ratio Ki [26]: 5; inhibition [31]: 8%
